Experimental data from ChEMBL document CHEMBL1153351, “7-Sulfonamido-3-benzazepines as potent and selective 5-HT2C receptor agonists: hit-to-lead optimization” (Bioorg Med Chem Lett, 2009).

Legend:
[1] = molecular target: T1, 5-hydroxytryptamine receptor 2C (Homo sapiens) (UniProt P28335); experiment: Agonist activity at human recombinant 5HT2C receptor expressed in CHOK1 cells assessed as calcium mobilization by FLIPR assay relative to serotonin; format: functional, cell-based; conditions: CHO-K1
T1 sequence (whole entry): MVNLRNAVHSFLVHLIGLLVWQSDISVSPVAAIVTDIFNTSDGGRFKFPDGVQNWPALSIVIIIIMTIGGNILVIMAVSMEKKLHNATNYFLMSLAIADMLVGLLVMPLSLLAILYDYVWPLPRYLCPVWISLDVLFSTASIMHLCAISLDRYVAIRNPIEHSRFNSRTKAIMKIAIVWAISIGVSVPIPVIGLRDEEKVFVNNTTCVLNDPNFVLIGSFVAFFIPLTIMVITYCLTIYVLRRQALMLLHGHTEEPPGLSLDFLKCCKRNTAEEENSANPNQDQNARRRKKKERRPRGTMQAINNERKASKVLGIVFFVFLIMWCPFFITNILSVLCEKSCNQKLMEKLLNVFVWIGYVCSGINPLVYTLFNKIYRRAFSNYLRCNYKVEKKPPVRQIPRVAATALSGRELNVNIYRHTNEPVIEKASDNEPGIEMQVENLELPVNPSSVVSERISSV
How it was run: (§1)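 Human 5-HT2C receptor expressed recombinantly in CHO-K1 cells. Agonist response was read as a fluorescence-based calcium mobilization signal on FLIPR, giving EC50 and Emax. Values are geometric means of 2–4 experiments.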

[2] = molecular target: T2, 5-hydroxytryptamine receptor 2C (Homo sapiens, UniProt P28335); experiment: Agonist activity at human recombinant 5HT2C receptor expressed in CHOK1 cells assessed as calcium mobilization by FLIPR assay; format: functional, cell-based, CHO-K1; how it was run: as §1
T2 sequence (P28335 whole entry): T1 sequence (whole entry)

[3] = molecular target: 5-hydroxytryptamine receptor 2B (Homo sapiens, UniProt P41595); experiment: Agonist activity at human recombinant 5HT2B receptor by cell-based system; format: functional
Chain of 5-hydroxytryptamine receptor 2B (P41595 whole entry): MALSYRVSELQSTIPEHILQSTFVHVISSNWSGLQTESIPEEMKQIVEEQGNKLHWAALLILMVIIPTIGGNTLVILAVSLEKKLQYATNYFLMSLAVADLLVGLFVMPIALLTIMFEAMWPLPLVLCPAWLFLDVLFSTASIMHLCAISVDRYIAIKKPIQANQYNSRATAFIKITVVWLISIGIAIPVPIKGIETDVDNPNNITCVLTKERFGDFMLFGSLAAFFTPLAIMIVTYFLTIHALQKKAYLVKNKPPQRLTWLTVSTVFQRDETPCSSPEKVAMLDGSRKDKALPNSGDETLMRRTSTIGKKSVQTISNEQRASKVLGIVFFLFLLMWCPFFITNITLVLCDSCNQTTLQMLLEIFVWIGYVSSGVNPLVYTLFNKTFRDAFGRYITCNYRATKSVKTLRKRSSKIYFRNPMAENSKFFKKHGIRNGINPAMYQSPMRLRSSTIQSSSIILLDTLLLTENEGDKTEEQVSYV
How it was run: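 Agonist activity read in a recombinant cell-based system expressing the human 5-HT2B receptor, giving EC50 and Emax. Values are geometric means of 2–4 experiments.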

[4] = molecular target: Voltage-gated inwardly rectifying potassium channel KCNH2 (Homo sapiens, UniProt Q12809); experiment: Binding affinity to human ERG
Chain of Voltage-gated inwardly rectifying potassium channel KCNH2 (Q12809 whole entry): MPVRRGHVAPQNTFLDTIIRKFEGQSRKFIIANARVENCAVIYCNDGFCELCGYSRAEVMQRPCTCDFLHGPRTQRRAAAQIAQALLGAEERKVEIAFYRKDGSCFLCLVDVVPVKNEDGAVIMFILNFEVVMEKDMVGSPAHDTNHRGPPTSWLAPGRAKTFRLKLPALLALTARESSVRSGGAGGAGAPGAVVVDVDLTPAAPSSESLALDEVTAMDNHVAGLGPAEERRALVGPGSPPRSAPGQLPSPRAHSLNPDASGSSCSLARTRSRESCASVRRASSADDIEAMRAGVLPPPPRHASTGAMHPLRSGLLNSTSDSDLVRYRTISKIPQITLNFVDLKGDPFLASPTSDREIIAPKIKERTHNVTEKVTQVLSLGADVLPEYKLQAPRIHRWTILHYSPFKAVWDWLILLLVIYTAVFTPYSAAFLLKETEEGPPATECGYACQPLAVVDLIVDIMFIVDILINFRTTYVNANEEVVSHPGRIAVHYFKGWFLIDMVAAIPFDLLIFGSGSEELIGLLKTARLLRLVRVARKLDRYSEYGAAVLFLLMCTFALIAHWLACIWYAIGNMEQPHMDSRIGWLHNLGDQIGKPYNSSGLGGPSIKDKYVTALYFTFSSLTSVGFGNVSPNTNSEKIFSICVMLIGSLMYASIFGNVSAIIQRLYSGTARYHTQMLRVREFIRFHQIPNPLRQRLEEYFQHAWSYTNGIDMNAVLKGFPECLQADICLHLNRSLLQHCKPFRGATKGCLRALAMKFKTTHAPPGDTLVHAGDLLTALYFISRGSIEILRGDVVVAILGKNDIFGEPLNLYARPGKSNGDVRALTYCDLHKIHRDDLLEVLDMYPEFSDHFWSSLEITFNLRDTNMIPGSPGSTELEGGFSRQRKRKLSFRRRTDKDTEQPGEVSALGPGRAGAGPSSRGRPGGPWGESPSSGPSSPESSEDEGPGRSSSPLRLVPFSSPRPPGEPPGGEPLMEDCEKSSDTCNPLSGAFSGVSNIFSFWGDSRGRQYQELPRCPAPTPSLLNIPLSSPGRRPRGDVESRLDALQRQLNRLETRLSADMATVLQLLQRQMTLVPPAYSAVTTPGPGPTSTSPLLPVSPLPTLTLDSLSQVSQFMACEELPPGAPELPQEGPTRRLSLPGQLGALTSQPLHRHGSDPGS

[5] = molecular target: T2, 5-hydroxytryptamine receptor 2C; experiment: Displacement of [3H]mesulergine form human recombinant 5HT2C receptor expressed in mouse Swiss 3T3 cells by scintillation proximity assay; format: cell-based
How it was run: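 Inhibition of [3H]-mesulergine binding to human 5-HT2C receptor, read by scintillation proximity assay. Used membrane preparations from recombinant Swiss 3T3 cells.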

[6] = Apparent permeability from basolateral to apical side of MDCK cells expressing mdr1; format: ADME, cell-based, Canis lupus familiaris; conditions: dog
How it was run: (§2)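 Transit across MDCK-mdr1 monolayers, measured in both apical-to-basolateral and basolateral-to-apical directions. Reported as Papp (10^-6 cm/s), used to judge membrane permeability and P-gp efflux.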

[7] = Distribution coefficient, log D at pH 7.4; format: physicochemical; conditions: octanol/water
[8] = Apparent permeability from apical to basolateral side of MDCK cells expressing mdr1; format: ADME, cell-based, Canis lupus familiaris; conditions: dog; how it was run: as §2
Liver microsomes = experiment: Metabolic stability in human liver microsomes assessed as intrinsic clearance; format: ADME, Microsome
How it was run: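 High-throughput incubation with human liver microsomes. Metabolic stability expressed as intrinsic clearance (μL/min/mg).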

[9] = molecular target: T1, 5-hydroxytryptamine receptor 2C (Homo sapiens); experiment: Agonist activity at human recombinant 5HT2C receptor expressed in CHOK1 cells assessed as calcium mobilization at 10 uM by FLIPR assay relative to serotonin; format: functional, cell-based; conditions: CHO-K1
How it was run: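 Fluorescent calcium mobilization read by FLIPR in recombinant CHO-K1 cells expressing human 5-HT2C receptor. Value is % activation at 10 μM, geometric mean of 2–4 experiments.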

SMILES: COc1cc(S(=O)(=O)N(C)Cc2ccccc2)c(OC)c2c1CCNCC2
- Emax [1]: 50%
- EC50 [2]: 170 nM
- EC50 [3]: > 9940 nM

SMILES: O=S(=O)(c1ccccc1)c1ccc2c(c1)CCNCC2
- Ki [4]: > 7200 nM
- Ki [5]: 6 nM
- Emax [1]: 71%
- Papp B→A [6]: 25 ×10⁻⁶ cm/s
- logD [7]: 0.5
- Papp A→B [8]: 21 ×10⁻⁶ cm/s
- EC50 [2]: 9 nM
- EC50 [3]: 18 nM
- Emax [3]: 61%
- clearance (Liver microsomes): < 8 µL/min/mg

SMILES: O=S(=O)(NCc1ccccc1Cl)c1ccc2c(c1)CCNCC2
- Ki [5]: 30 nM
- Emax [1]: 48%
- EC50 [2]: 46 nM
- EC50 [3]: 802 nM
- Emax [3]: 19%

SMILES: O=S(=O)(c1ccc(F)cc1)c1ccc2c(c1)CCNCC2
- Emax [1]: 47%
- EC50 [2]: 80 nM
- EC50 [3]: 15 nM
- Emax [3]: 60%

SMILES: CN(CC1CC1)S(=O)(=O)c1ccc2c(c1)CCNCC2
- Ki [5]: 7 nM
- Emax [1]: 88%
- EC50 [2]: 71 nM
- EC50 [3]: 17 nM
- Emax [3]: 50%

SMILES: O=S(=O)(c1ccc2c(c1)CCNCC2)N1CCOCC1
- Ki [5]: 196 nM
- Emax [1]: 55%
- EC50 [2]: 186 nM

SMILES: O=S(=O)(c1ccc2c(c1)CCNCC2)N1CCCCC1
- Ki [5]: 9 nM
- Emax [1]: 66%
- EC50 [2]: 84 nM
- EC50 [3]: 34 nM
- Emax [3]: 89%

SMILES: O=S(=O)(Nc1ccc2c(c1)CCNCC2)c1ccccc1F
- Emax [9]: 18%

SMILES: O=S(=O)(c1ccc2c(c1)CCNCC2)N1CCC(Oc2ccccc2)CC1
- Emax [1]: 59%
- EC50 [2]: 508 nM
- EC50 [3]: > 9940 nM

SMILES: O=S(=O)(c1ccc2c(c1)CCNCC2)N1CC[C@H](Oc2ccccc2Cl)C1
- Emax [1]: 47%
- logD [7]: 1.3
- EC50 [2]: 31 nM
- EC50 [3]: > 9940 nM
- clearance (Liver microsomes): 34 µL/min/mg

SMILES: O=S(=O)(Nc1ccccc1Cl)c1ccc2c(c1)CCNCC2
- Ki [5]: 156 nM
- Emax [1]: 38%
- EC50 [2]: 857 nM
- EC50 [3]: 478 nM
- Emax [3]: 16%

SMILES: COc1c(S(=O)(=O)N2CCC(Oc3ccccc3Cl)CC2)ccc2c1CCNCC2
- Emax [9]: < 10%

SMILES: CCCNS(=O)(=O)c1ccc2c(c1)CCNCC2
- Ki [5]: 531 nM
- Emax [1]: 59%
- EC50 [2]: 959 nM
- EC50 [3]: 197 nM
- Emax [3]: 30%

SMILES: O=S(=O)(c1ccc2c(c1)CCNCC2)N1CC(Oc2cccc(Cl)c2)C1
- Emax [1]: 82%
- Papp B→A [6]: 20 ×10⁻⁶ cm/s
- Papp A→B [8]: 12 ×10⁻⁶ cm/s
- EC50 [2]: 12 nM
- EC50 [3]: > 9940 nM
- clearance (Liver microsomes): 9 µL/min/mg

SMILES: O=S(=O)(Nc1ccccc1)c1ccc2c(c1)CCNCC2
- Ki [5]: 382 nM
- Emax [1]: 38%
- EC50 [2]: 697 nM
- EC50 [3]: 69 nM
- Emax [3]: 50%

SMILES: CN(Cc1ccccc1)S(=O)(=O)c1ccc2c(c1)CCNCC2
- Ki [5]: 10 nM
- Emax [1]: 40%
- Papp B→A [6]: 33 ×10⁻⁶ cm/s
- logD [7]: 1
- Papp A→B [8]: 29 ×10⁻⁶ cm/s
- EC50 [2]: 94 nM
- EC50 [3]: > 9940 nM

SMILES: O=S(=O)(c1ccc2c(c1)CCNCC2)N1CCC(Oc2ccccc2F)CC1
- Ki [5]: 15 nM
- Emax [1]: 52%
- EC50 [2]: 115 nM
- EC50 [3]: > 9940 nM

SMILES: COc1c(S(=O)(=O)N(C)Cc2ccccc2)ccc2c1CCNCC2
- Emax [9]: < 10%

SMILES: O=S(=O)(Nc1ccccc1F)c1ccc2c(c1)CCNCC2
- Ki [5]: 133 nM
- Emax [1]: 47%
- EC50 [2]: 197 nM
- EC50 [3]: 75 nM
- Emax [3]: 41%

SMILES: O=S(=O)(c1ccc2c(c1)CCNCC2)N1CCCC1
- Ki [5]: 51 nM
- Emax [1]: 86%
- EC50 [2]: 50 nM
- EC50 [3]: 357 nM
- Emax [3]: 68%

SMILES: CN(c1ccc2c(c1)CCNCC2)S(=O)(=O)c1ccccc1F
- Emax [9]: 10%

SMILES: O=S(=O)(c1ccc2c(c1)CCNCC2)N1CCC(Oc2cccc(Cl)c2)CC1
- Emax [1]: 71%
- EC50 [2]: 273 nM
- EC50 [3]: > 9940 nM

SMILES: O=S(=O)(c1ccc2c(c1)CCNCC2)N1CC(Oc2ccc(Cl)cc2)C1
- Ki [4]: 2090 nM
- Emax [1]: 66%
- logD [7]: 1.6
- EC50 [2]: 28 nM
- EC50 [3]: > 9940 nM
- clearance (Liver microsomes): < 8 µL/min/mg

SMILES: O=S(=O)(c1cccc(F)c1)c1ccc2c(c1)CCNCC2
- Emax [1]: 81%
- EC50 [2]: 9 nM
- EC50 [3]: 33 nM
- Emax [3]: 67%

SMILES: O=S(=O)(Cc1ccc(F)cc1)Nc1ccc2c(c1)CCNCC2
- Emax [9]: 10%

SMILES: CN(c1ccc2c(c1)CCNCC2)S(=O)(=O)Cc1ccc(F)cc1
- Emax [9]: 20%

SMILES: O=S(=O)(c1ccc2c(c1)CCNCC2)N1CC(Oc2ccccc2Cl)C1
- Ki [4]: 3410 nM
- Emax [1]: 76%
- logD [7]: 1.1
- EC50 [2]: 31 nM
- EC50 [3]: > 9940 nM

SMILES: COc1cc(S(=O)(=O)N2CCC(Oc3ccccc3Cl)CC2)c(OC)c2c1CCNCC2
- Emax [1]: 57%
- EC50 [2]: 365 nM

SMILES: CN(C)S(=O)(=O)c1ccc2c(c1)CCNCC2
- Ki [5]: 87 nM
- Emax [1]: 74%
- EC50 [2]: 47 nM
- EC50 [3]: 125 nM
- Emax [3]: 57%

SMILES: O=S(=O)(NCC1CC1)c1ccc2c(c1)CCNCC2
- Ki [5]: 235 nM
- Emax [1]: 47%
- EC50 [2]: 631 nM
- EC50 [3]: 103 nM
- Emax [3]: 47%

SMILES: O=S(=O)(c1ccc2c(c1)CCNCC2)N1CC[C@@H](Oc2ccccc2Cl)C1
- Emax [1]: 73%
- Papp B→A [6]: 34 ×10⁻⁶ cm/s
- logD [7]: 1.3
- Papp A→B [8]: 15 ×10⁻⁶ cm/s
- EC50 [2]: 14 nM
- EC50 [3]: > 9940 nM
- clearance (Liver microsomes): 36 µL/min/mg

SMILES: CN(c1ccccc1)S(=O)(=O)c1ccc2c(c1)CCNCC2
- Ki [5]: 1200 nM
- Emax [9]: 23%
- EC50 [3]: 478 nM
- Emax [3]: 46%

SMILES: O=S(=O)(c1ccc2c(c1)CCNCC2)c1ccccc1F
- Emax [1]: 70%
- EC50 [2]: 7 nM
- EC50 [3]: 18 nM
- Emax [3]: 66%
